In ChEMBL document CHEMBL4118098, “Discovery of DS28120313 as a potent orally active hepcidin production inhibitor: Design and optimization of novel 4,6-disubstituted indazole derivatives” (Bioorg Med Chem Lett, 2017):

Assays:
[1] = biological target: MAP kinase-interacting serine/threonine-protein kinase 2 (Homo sapiens) (UniProt Q9HBH9); experiment: Inhibition of MNK2 (unknown origin) at 0.45 uM relative to control
[2] = biological target: Epidermal growth factor receptor (Homo sapiens) (UniProt P00533); experiment: Inhibition of EGFR (unknown origin) at 0.45 uM relative to control
[3] = biological target: Glycogen synthase kinase-3 alpha (Homo sapiens) (UniProt P49840); experiment: Inhibition of GSK3-alpha (unknown origin) at 0.45 uM relative to control
[4] = biological target: Tyrosine-protein kinase Fes/Fps (Homo sapiens) (UniProt P07332); experiment: Inhibition of FES (unknown origin) at 0.45 uM relative to control
[5] = tested on: Mast/stem cell growth factor receptor Kit (Homo sapiens), P10721 [T670I]; experiment: Inhibition of KIT T670I mutant (unknown origin) at 0.45 uM relative to control
[6] = biological target: Inhibitor of nuclear factor kappa-B kinase subunit epsilon (Homo sapiens) (UniProt Q14164); experiment: Inhibition of IKBKE (unknown origin) at 0.19 uM relative to control
[7] = biological target: Mitogen-activated protein kinase 3 (Homo sapiens) (UniProt P27361); experiment: Inhibition of Erk1 (unknown origin) at 0.19 uM relative to control
[8] = biological target: Dual specificity tyrosine-phosphorylation-regulated kinase 1A (Homo sapiens) (UniProt Q13627); experiment: Inhibition of DYRK1a (unknown origin) at 0.19 uM relative to control
[9] = biological target: Cyclin-dependent kinase 9 (Homo sapiens) (UniProt P50750); experiment: Inhibition of CDK9 (unknown origin) at 0.19 uM relative to control
[10] = biological target: Tyrosine-protein kinase SYK (Homo sapiens) (UniProt P43405); experiment: Inhibition of SYK (unknown origin) at 0.19 uM relative to control
[11] = biological target: Tyrosine-protein kinase Lyn (Homo sapiens) (UniProt P07948); experiment: Inhibition of LYN (unknown origin) at 0.19 uM relative to control
[12] = biological target: Vascular endothelial growth factor receptor 3 (Homo sapiens) (UniProt P35916); experiment: Inhibition of FLT4 (unknown origin) at 0.19 uM relative to control
[13] = biological target: Hepatocyte growth factor receptor (Homo sapiens) (UniProt P08581); experiment: Inhibition of MET (unknown origin) at 0.19 uM relative to control
[14] = biological target: RAF proto-oncogene serine/threonine-protein kinase (Homo sapiens) (UniProt P04049); experiment: Inhibition of c-Raf (unknown origin) at 0.19 uM relative to control
[15] = biological target: Tyrosine-protein kinase Lck (Homo sapiens) (UniProt P06239); experiment: Inhibition of LCK (unknown origin) at 0.19 uM relative to control
[16] = biological target: Macrophage-stimulating protein receptor (Homo sapiens) (UniProt Q04912); experiment: Inhibition of MST1R (unknown origin) at 0.19 uM relative to control
[17] = biological target: Serine/threonine-protein kinase Sgk3 (Homo sapiens) (UniProt Q96BR1); experiment: Inhibition of SGK3 (unknown origin) at 0.19 uM relative to control
[18] = biological target: Serine/threonine-protein kinase Nek2 (Homo sapiens) (UniProt P51955); experiment: Inhibition of NEK2 (unknown origin) at 0.19 uM relative to control
[19] = biological target: Tyrosine-protein kinase Fgr (Homo sapiens) (UniProt P09769); experiment: Inhibition of FGR (unknown origin) at 0.19 uM relative to control
[20] = biological target: Ephrin type-B receptor 4 (Homo sapiens) (UniProt P54760); experiment: Inhibition of EPHB4 (unknown origin) at 0.19 uM relative to control
[21] = biological target: Mitogen-activated protein kinase kinase kinase kinase 2 (Homo sapiens) (UniProt Q12851); experiment: Inhibition of GCK (unknown origin) at 0.19 uM relative to control
[22] = biological target: Misshapen-like kinase 1 (Homo sapiens) (UniProt Q8N4C8); experiment: Inhibition of MINK (unknown origin) at 0.164 uM relative to control
[23] = biological target: Tyrosine-protein kinase Tec (Homo sapiens) (UniProt P42680); experiment: Inhibition of TEC (unknown origin) at 0.164 uM relative to control
[24] = biological target: Fibroblast growth factor receptor 1 (Homo sapiens) (UniProt P11362); experiment: Inhibition of FGFR1 (unknown origin) at 0.164 uM relative to control
[25] = biological target: Protein kinase C alpha type (Homo sapiens) (UniProt P17252); experiment: Inhibition of PKC-alpha (unknown origin) at 0.164 uM relative to control
[26] = biological target: Protein kinase C gamma type (Homo sapiens) (UniProt P05129); experiment: Inhibition of PKC-gamma (unknown origin) at 0.164 uM relative to control
[27] = tested on: Mitogen-activated protein kinase 14 (Homo sapiens), Q16539 [T106M]; experiment: Inhibition of SAPK2a T106M mutant (unknown origin) at 0.164 uM relative to control
[28] = biological target: Maternal embryonic leucine zipper kinase (Homo sapiens) (UniProt Q14680); experiment: Inhibition of MELK (unknown origin) at 0.164 uM relative to control
[29] = biological target: Calcium/calmodulin-dependent protein kinase type II subunit gamma (Homo sapiens) (UniProt Q13555); experiment: Inhibition of CaMK2-gamma (unknown origin) at 0.164 uM relative to control
[30] = AUC in C57BL/6J mouse at 30 mg/kg, po by LC-MS/MS analysis; assay type: ADME, organism-based; details: in vivo
Method in brief: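 C57BL/6J mice received a single oral dose of 30 mg/kg as a suspension in 0.5% methylcellulose. Plasma Cmax and AUC are reported as the average of two animals.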

[31] = biological target: Tyrosine-protein kinase Mer (Homo sapiens) (UniProt Q12866); experiment: Inhibition of Mer (unknown origin) at 0.164 uM relative to control
[32] = biological target: Ribosomal protein S6 kinase alpha-5 (Homo sapiens) (UniProt O75582); experiment: Inhibition of MSK1 (unknown origin) at 0.164 uM relative to control
[33] = biological target: Ephrin type-B receptor 4 (Homo sapiens) (UniProt P54760); experiment: Inhibition of EPHB4 (unknown origin) at 0.164 uM relative to control
[34] = biological target: Vascular endothelial growth factor receptor 3 (Homo sapiens) (UniProt P35916); experiment: Inhibition of FLT4 (unknown origin) at 0.164 uM relative to control
[35] = Fraction unbound in mouse plasma; assay type: ADME, cell-free
[36] = tested on: Epidermal growth factor receptor (Homo sapiens), P00533 [L858R,T790M]; experiment: Inhibition of EGFR T790M/L858R double mutant (unknown origin) at 0.164 uM relative to control
[37] = biological target: Casein kinase I isoform alpha (Homo sapiens) (UniProt P48729); experiment: Inhibition of CSNK1A1 (unknown origin) at 0.164 uM relative to control
[38] = biological target: Serine/threonine-protein kinase Sgk3 (Homo sapiens) (UniProt Q96BR1); experiment: Inhibition of SGK3 (unknown origin) at 0.164 uM relative to control
[39] = biological target: Tyrosine-protein kinase Fgr (Homo sapiens) (UniProt P09769); experiment: Inhibition of FGR (unknown origin) at 0.164 uM relative to control

Cc1n[nH]c(C)c1-c1ccc2c(NC(=O)c3ccc(N4CCN(C)CC4)cc3)n[nH]c2c1
inhibition [1]: -1%
inhibition [2]: -6%
inhibition [3]: -1%
inhibition [4]: -3.3%
inhibition [5]: -10%

Cc1[nH]nc(C2CC2)c1-c1ccc2c(-c3ccc(N4CCN(C)CC4)nc3)n[nH]c2c1
inhibition [6]: 1%
inhibition [7]: 3.7%
inhibition [8]: 3.3%
inhibition [9]: -1%
inhibition [10]: 4.7%
inhibition [11]: 13.7%
inhibition [12]: 28.3%
inhibition [13]: 7.3%
inhibition [14]: 4.7%
inhibition [15]: 26.7%
inhibition [16]: -4.3%
inhibition [17]: 4%
inhibition [18]: 12%
inhibition [19]: -3%
inhibition [20]: 0.3%
inhibition [21]: 16.7%

COC(=O)Nc1cc(-c2c(C3CC3)n[nH]c2C)cc2[nH]ncc12
inhibition [22]: 7%
inhibition [23]: -4.3%
inhibition [24]: 9.7%
inhibition [25]: 1.3%
inhibition [26]: -2.7%
inhibition [27]: 0.7%
inhibition [28]: 10.7%
inhibition [29]: 18%
AUC [30]: 14700 ng·h/mL
inhibition [31]: 6%
inhibition [32]: 7.7%
inhibition [33]: -2.3%
inhibition [34]: 5.3%
fraction unbound [35]: 0.24
inhibition [36]: 1%
inhibition [37]: 5%
inhibition [38]: 3%
inhibition [39]: -4.3%
